Data taken from ChEMBL document CHEMBL3352384, “Synthesis and biological activity of new salicylanilide N,N-disubstituted carbamates and thiocarbamates” (Bioorg Med Chem, 2014).
In brackets after ≈: the same amount, converted by molar mass.

What was measured:
Mycobacterium avium [1] = test: Antimycobacterial activity against Isoniazid, rifampicin, ofloxacin and ethambutol-resistant Mycobacterium avium 330/88 assessed as complete growth inhibition after 21 days; format: functional; conditions: 330/88, 504 h
Outline: (§1)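 M. tuberculosis 331/88 (H37Rv) inoculum diluted 10-3, M. avium 330/88 diluted 10-5. MIC is the lowest concentration giving complete growth inhibition. Isoniazid and p-aminosalicylic acid as references. Quadruplicate, repeated twice.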

Mycobacterium avium [2] = test: Antimycobacterial activity against Isoniazid, rifampicin, ofloxacin and ethambutol-resistant Mycobacterium avium 330/88 assessed as complete growth inhibition after 14 days; format: functional; conditions: 330/88, 336 h; outline: as §1
Mycobacterium kansasii [3] = test: Antimycobacterial activity against Mycobacterium kansasii 235/80 assessed as complete growth inhibition after 14 days; format: functional; conditions: 235/80, 336 h
Outline: (§2)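 Dilutions of M. kansasii inoculum were 10-4 for strain 235/80 and 10-5 for clinical isolate 6509/96. MIC was the lowest concentration giving complete growth inhibition, run in quadruplicate and repeated twice.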

Mycobacterium kansasii [4] = test: Antimycobacterial activity against clinical isolate Mycobacterium kansasii 6509/96 assessed as complete growth inhibition after 14 days; format: functional; conditions: 6509/96, 336 h; outline: as §2
Mycobacterium kansasii [5] = test: Antimycobacterial activity against clinical isolate Mycobacterium kansasii 6509/96 assessed as complete growth inhibition after 21 days; format: functional; conditions: 6509/96, 504 h; outline: as §2
Mycobacterium kansasii [6] = test: Antimycobacterial activity against clinical isolate Mycobacterium kansasii 6509/96 assessed as complete growth inhibition after 7 days; format: functional; conditions: 6509/96, 168 h; outline: as §2
[7] = Inhibition of Mycobacterium tuberculosis H37Rv isocitrate lyase assessed as glyoxylate phenyl hydrazone formation at 10 uM
[8] = system: Mycobacterium tuberculosis; test: Antimycobacterial activity against Mycobacterium tuberculosis H37Rv 331/88 assessed as complete growth inhibition after 21 days; format: functional; conditions: H37Rv 331/88, 504 h; outline: as §1
[9] = system: Mycobacterium tuberculosis; test: Antimycobacterial activity against Mycobacterium tuberculosis H37Rv 331/88 assessed as complete growth inhibition after 14 days; format: functional; conditions: H37Rv 331/88, 336 h; outline: as §1
HepG2 = test: Cytotoxicity against human HepG2 cells assessed as reduction in cell viability after 24 hrs by MTS assay; format: cell-based; conditions: HepG2, 24 h
Outline: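 HepG2 hepatocellular carcinoma cells (passage 3–4) were grown in Eagle's MEM with 10% FBS, 1% L-glutamine and non-essential amino acids. Compounds were added from DMSO at eight concentrations in triplicate, with 10% DMSO as the 0% viability control. Viability was read by tetrazolium salt reduction (CellTiter 96 AQueous One). IC50 is the concentration reducing viability to 50% of control.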

Mycobacterium kansasii [10] = test: Antimycobacterial activity against Mycobacterium kansasii 235/80 assessed as complete growth inhibition after 21 days; format: functional; conditions: 235/80, 504 h; outline: as §2
Mycobacterium kansasii [11] = test: Antimycobacterial activity against Mycobacterium kansasii 235/80 assessed as complete growth inhibition after 7 days; format: functional; conditions: 235/80, 168 h; outline: as §2
[12] = Selectivity index, ratio of IC50 for human HepG2 cells to MIC for atypical mycobacteria
Outline: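 Selectivity index = HepG2 IC50 / MIC. HepG2 cells (passage 3–4) grown in Eagle's MEM with 10% FBS, L-glutamine and non-essential amino acids. Compounds added from DMSO, eight concentrations in triplicate, tetrazolium-reduction colorimetric read-out. IC50 is the concentration reducing viability to 50% of control; 10% DMSO as 0% viability.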

[13] = Selectivity index, ratio of IC50 for human HepG2 cells to MIC for Mycobacterium tuberculosis H37Rv; format: toxicity, cell-based; conditions: read-out: Selectivity Index
Outline: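 Selectivity index = HepG2 IC50 / MIC. HepG2 cells (passage 3–4) grown in Eagle's MEM with 10% FBS, L-glutamine and non-essential amino acids. Compounds added from DMSO, eight concentrations in triplicate, tetrazolium-reduction colorimetric read-out.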

SMILES	MIC (Mycobacterium avium [1]) [µM]	MIC (Mycobacterium avium [2]) [µM]	MIC (Mycobacterium kansasii [3]) [µM]	MIC (Mycobacterium kansasii [4]) [µM]	MIC (Mycobacterium kansasii [5]) [µM]	MIC (Mycobacterium kansasii [6]) [µM]	inhibition [7] [%]	MIC [8] [µM]	MIC [9] [µM]	IC50 (HepG2) [µM]	MIC (Mycobacterium kansasii [10]) [µM]	MIC (Mycobacterium kansasii [11]) [µM]	Selectivity Index [12]	selectivity ratio [13]
CN(C)C(=S)Oc1ccccc1C(=O)Nc1ccccc1	> 1000	> 1000	> 1000	> 1000	> 1000	> 1000	6	> 1000	> 1000	> 500	> 1000	> 1000	–	–
CN(C(=O)Oc1ccc(Cl)cc1C(=O)Nc1ccc(Cl)cc1)c1ccccc1	250 (≈ 104 µg/mL)	250 (≈ 104 µg/mL)	125 (≈ 51.9 µg/mL)	62.5 (≈ 26 µg/mL)	125 (≈ 51.9 µg/mL)	32 (≈ 13.3 µg/mL)	17	32 (≈ 13.3 µg/mL)	32 (≈ 13.3 µg/mL)	289	125 (≈ 51.9 µg/mL)	62.5 (≈ 26 µg/mL)	<=9	9
CN(C)C(=O)Oc1ccc(Cl)cc1C(=O)Nc1ccc(C(F)(F)F)cc1	250 (≈ 96.7 µg/mL)	250 (≈ 96.7 µg/mL)	250 (≈ 96.7 µg/mL)	250 (≈ 96.7 µg/mL)	250 (≈ 96.7 µg/mL)	250 (≈ 96.7 µg/mL)	11	> 1000	> 1000	6510	250 (≈ 96.7 µg/mL)	250 (≈ 96.7 µg/mL)	–	–
CN(C(=O)Oc1ccccc1C(=O)Nc1ccccc1)c1ccccc1	> 1000	> 1000	500 (≈ 173 µg/mL)	500 (≈ 173 µg/mL)	1000 (≈ 346 µg/mL)	250 (≈ 86.6 µg/mL)	3	250 (≈ 86.6 µg/mL)	250 (≈ 86.6 µg/mL)	280	500 (≈ 173 µg/mL)	250 (≈ 86.6 µg/mL)	<=1.1	1.1
O=C(Nc1ccc(C(F)(F)F)cc1)c1cc(Cl)ccc1OC(=O)N(c1ccccc1)c1ccccc1	250 (≈ 128 µg/mL)	250 (≈ 128 µg/mL)	125 (≈ 63.9 µg/mL)	125 (≈ 63.9 µg/mL)	125 (≈ 63.9 µg/mL)	125 (≈ 63.9 µg/mL)	21	125 (≈ 63.9 µg/mL)	125 (≈ 63.9 µg/mL)	> 100	125 (≈ 63.9 µg/mL)	125 (≈ 63.9 µg/mL)	–	–
O=C(Nc1ccccc1)c1ccccc1O [SALICYLANILIDE]	250 (≈ 53.3 µg/mL)	125 (≈ 26.7 µg/mL)	250 (≈ 53.3 µg/mL)	250 (≈ 53.3 µg/mL)	250 (≈ 53.3 µg/mL)	125 (≈ 26.7 µg/mL)	9	125 (≈ 26.7 µg/mL)	32 (≈ 6.82 µg/mL)	89.8	250 (≈ 53.3 µg/mL)	125 (≈ 26.7 µg/mL)	0.36	0.7
CN(C(=O)Oc1ccc(Cl)cc1C(=O)Nc1ccc(F)cc1)c1ccccc1	250 (≈ 99.7 µg/mL)	250 (≈ 99.7 µg/mL)	125 (≈ 49.9 µg/mL)	125 (≈ 49.9 µg/mL)	125 (≈ 49.9 µg/mL)	62.5 (≈ 24.9 µg/mL)	14	62.5 (≈ 24.9 µg/mL)	32 (≈ 12.8 µg/mL)	512	125 (≈ 49.9 µg/mL)	62.5 (≈ 24.9 µg/mL)	<=8.2	8.2
CN(C(=O)Oc1ccc(Cl)cc1C(=O)Nc1ccc(Br)cc1)c1ccccc1	250 (≈ 115 µg/mL)	250 (≈ 115 µg/mL)	125 (≈ 57.5 µg/mL)	62.5 (≈ 28.7 µg/mL)	125 (≈ 57.5 µg/mL)	32 (≈ 14.7 µg/mL)	14	32 (≈ 14.7 µg/mL)	32 (≈ 14.7 µg/mL)	945	125 (≈ 57.5 µg/mL)	32 (≈ 14.7 µg/mL)	<=29.5	29.5
O=C(Nc1ccc(Cl)cc1)c1cc(Cl)ccc1OC(=O)N(c1ccccc1)c1ccccc1	250 (≈ 119 µg/mL)	250 (≈ 119 µg/mL)	125 (≈ 59.7 µg/mL)	62.5 (≈ 29.8 µg/mL)	62.5 (≈ 29.8 µg/mL)	32 (≈ 15.3 µg/mL)	20	250 (≈ 119 µg/mL)	250 (≈ 119 µg/mL)	> 100	125 (≈ 59.7 µg/mL)	32 (≈ 15.3 µg/mL)	–	–
CN(C)C(=O)Oc1ccc(Cl)cc1C(=O)Nc1ccc(Br)cc1	62.5 (≈ 24.9 µg/mL)	62.5 (≈ 24.9 µg/mL)	125 (≈ 49.7 µg/mL)	62.5 (≈ 24.9 µg/mL)	62.5 (≈ 24.9 µg/mL)	62.5 (≈ 24.9 µg/mL)	9	16 (≈ 6.36 µg/mL)	16 (≈ 6.36 µg/mL)	342	125 (≈ 49.7 µg/mL)	62.5 (≈ 24.9 µg/mL)	<=5.5	21.4
CN(C(=O)Oc1ccc(Cl)cc1C(=O)Nc1ccc(C(F)(F)F)cc1)c1ccccc1	250 (≈ 112 µg/mL)	250 (≈ 112 µg/mL)	125 (≈ 56.1 µg/mL)	125 (≈ 56.1 µg/mL)	125 (≈ 56.1 µg/mL)	125 (≈ 56.1 µg/mL)	16	125 (≈ 56.1 µg/mL)	125 (≈ 56.1 µg/mL)	> 100	125 (≈ 56.1 µg/mL)	125 (≈ 56.1 µg/mL)	–	–
O=C(Nc1ccccc1)c1ccccc1OC(=O)N(c1ccccc1)c1ccccc1	62.5 (≈ 25.5 µg/mL)	62.5 (≈ 25.5 µg/mL)	125 (≈ 51.1 µg/mL)	125 (≈ 51.1 µg/mL)	125 (≈ 51.1 µg/mL)	125 (≈ 51.1 µg/mL)	8	125 (≈ 51.1 µg/mL)	125 (≈ 51.1 µg/mL)	211	125 (≈ 51.1 µg/mL)	62.5 (≈ 25.5 µg/mL)	1.7	1.7
CN(C)C(=O)Oc1ccccc1C(=O)Nc1ccccc1	1000 (≈ 284 µg/mL)	1000 (≈ 284 µg/mL)	1000 (≈ 284 µg/mL)	1000 (≈ 284 µg/mL)	1000 (≈ 284 µg/mL)	1000 (≈ 284 µg/mL)	10	1000 (≈ 284 µg/mL)	1000 (≈ 284 µg/mL)	5990	1000 (≈ 284 µg/mL)	1000 (≈ 284 µg/mL)	6	6
O=C(O)CC[N+](=O)[O-]	> 1000	> 1000	> 1000	> 1000	> 1000	> 1000	25	> 1000	–	692	> 1000	> 1000	<0.7	< 0.7
O=C(Nc1ccc(C(F)(F)F)cc1)c1cc(Cl)ccc1O	8 (≈ 2.53 µg/mL)	4 (≈ 1.26 µg/mL)	4 (≈ 1.26 µg/mL)	4 (≈ 1.26 µg/mL)	4 (≈ 1.26 µg/mL)	2 (≈ 0.631 µg/mL)	6	2 (≈ 0.631 µg/mL)	1 (≈ 0.316 µg/mL)	0.36	4 (≈ 1.26 µg/mL)	2 (≈ 0.631 µg/mL)	–	–
Nc1ccc(C(=O)O)c(O)c1 [AMINOSALICYLIC ACID]	125 (≈ 19.1 µg/mL)	32 (≈ 4.9 µg/mL)	1000 (≈ 153 µg/mL)	125 (≈ 19.1 µg/mL)	500 (≈ 76.6 µg/mL)	32 (≈ 4.9 µg/mL)	10	62.5 (≈ 9.57 µg/mL)	62.5 (≈ 9.57 µg/mL)	2240	> 1000	125 (≈ 19.1 µg/mL)	<2.2	35.8
O=C(Nc1ccc(Br)cc1)c1cc(Cl)ccc1OC(=O)N(c1ccccc1)c1ccccc1	250 (≈ 130 µg/mL)	250 (≈ 130 µg/mL)	125 (≈ 65.2 µg/mL)	62.5 (≈ 32.6 µg/mL)	62.5 (≈ 32.6 µg/mL)	32 (≈ 16.7 µg/mL)	19	250 (≈ 130 µg/mL)	250 (≈ 130 µg/mL)	> 100	125 (≈ 65.2 µg/mL)	32 (≈ 16.7 µg/mL)	–	–
O=C(Nc1ccc(F)cc1)c1cc(Cl)ccc1OC(=O)N(c1ccccc1)c1ccccc1	250 (≈ 115 µg/mL)	250 (≈ 115 µg/mL)	62.5 (≈ 28.8 µg/mL)	125 (≈ 57.6 µg/mL)	125 (≈ 57.6 µg/mL)	125 (≈ 57.6 µg/mL)	22	250 (≈ 115 µg/mL)	250 (≈ 115 µg/mL)	> 100	62.5 (≈ 28.8 µg/mL)	62.5 (≈ 28.8 µg/mL)	–	–
